Among the data in ChEMBL document CHEMBL1649516, “Pyrazolopyrimidinediones are selective agents for Helicobacter pylori that suppress growth through inhibition of glutamate racemase (MurI)” (2009) are MIC and Activity values, retold here.

The subject of one assay is Escherichia coli. Briefly: Antibacterial activity against Escherichia coli by CLSI M100-S13 method. In kind it is functional. The essentials:
(§1)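 Broth MICs were run per CLSI guidelines. Compounds were dissolved in DMSO at 2% final concentration, and 2% DMSO alone served as the control.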

The subject of another assay is Staphylococcus aureus. In words: Antibacterial activity against Staphylococcus aureus by CLSI M100-S13 method. In kind it is functional. The procedure, abridged: as §1
The next assay relates to Enterococcus faecium. Briefly: Antibacterial activity against Enterococcus faecium ATCC 19434 by CLSI M100-S13 method. In kind it is functional. The procedure, abridged:
as §1

Assay [1] has as its target T1, Glutamate racemase (Helicobacter pylori (strain ATCC 700392 / 26695) (Campylobacterpylori)) (UniProt P56068).
T1 sequence (whole entry): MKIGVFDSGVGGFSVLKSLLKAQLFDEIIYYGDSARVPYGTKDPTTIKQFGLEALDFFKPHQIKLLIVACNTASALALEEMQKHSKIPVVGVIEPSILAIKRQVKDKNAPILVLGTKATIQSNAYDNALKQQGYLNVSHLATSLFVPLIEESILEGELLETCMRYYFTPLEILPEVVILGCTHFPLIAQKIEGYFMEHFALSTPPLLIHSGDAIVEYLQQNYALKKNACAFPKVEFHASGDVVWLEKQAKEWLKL
In words: Inhibition of MurI in flaA mutant Helicobacter pylori Hp80.2 overexpressing MurI gene assessed as microbial growth inhibition by CLSI M100-S13 method. The essentials:
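MIC against H. pylori Hp80.2, a strain built in the wild-type ARHp80 background by replacing flaA with a murI expression construct (pSM116) so that flaA-promoter-driven MurI is overexpressed, confirmed by PCR, sequencing and Western blot. The comparison strain is isogenic Hp80.1, which carries the empty construct. Compounds were dissolved in DMSO, 2% final, with 2% DMSO as control.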

Assay [2] concerns Helicobacter pylori. In words: Antibacterial activity against Helicobacter pylori ARHp80 by CLSI M100-S13 method. Format: functional. The essentials:
(§2)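 MICs for H. pylori, C. coli and C. jejuni were determined by a previously described susceptibility method. Compounds were in DMSO at 2% final, and 2% DMSO served as the control.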

Assay [3] concerns Helicobacter pylori. Briefly: Antibacterial activity against HefC-deficient Helicobacter pylori ARHp80 by CLSI M100-S13 method. In kind it is functional. The procedure, abridged: as §2
A further assay deals with Moraxella catarrhalis. Briefly: Antibacterial activity against Moraxella catarrhalis ATCC 43617 by CLSI M100-S13 method. In kind it is functional. The procedure, abridged: as §1
Another assay deals with Haemophilus influenzae. In words: Antibacterial activity against Haemophilus influenzae ATCC 51907 by CLSI M100-S13 method. In kind it is functional. The procedure, abridged:
as §1

For assay [4], the system named is Helicobacter pylori. In words: Antibacterial activity against Helicobacter pylori SS1 by CLSI M100-S13 method. Format: functional. The procedure, abridged: as §2
The test system of another assay is Streptococcus pneumoniae. Briefly: Antibacterial activity against Streptococcus pneumoniae NCTC 7466 by CLSI M100-S13 method. Conditions: NCTC7466. In kind it is functional. The essentials: as §1
In assay [5] the test system is Helicobacter pylori. In words: Induction of morphological changes in Helicobacter pylori by phase contrast microscopy. In kind it is functional, organism-based. The procedure, abridged: (§3)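 H. pylori was grown at 37°C in brucella broth with 5% fetal calf serum under microaerophilic gas (5% O2, 10% CO2, 85% N2), then examined for cell shape by phase-contrast microscopy.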

For assay [6], the system named is Fusobacterium necrophorum. Briefly: Antibacterial activity against Fusobacterium necrophorum clinical isolate by CLSI M100-S13 method. Format: functional. The procedure, abridged: (§4)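 Anaerobic MICs run by CLSI broth microdilution guidelines for Bacteroides fragilis. Compounds were dissolved in DMSO at 2% final in all wells, and 2% DMSO served as the solvent control.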

In assay [7] the test system is Bacteroides thetaiotaomicron. Briefly: Antibacterial activity against Bacteroides thetaiotaomicron clinical isolate by CLSI M100-S13 method. In kind it is functional. The procedure, abridged: as §4
Another assay relates to Campylobacter coli. Briefly: Antibacterial activity against Campylobacter coli ATCC 33559 by CLSI M100-S13 method. Format: functional. The essentials:
as §2

Assay [8] concerns the target T1, Glutamate racemase (Helicobacter pylori (strain ATCC 700392 / 26695) (Campylobacterpylori)). In words: Inhibition of MurI in Helicobacter pylori assessed as morphological change at 2 times MIC by phase contrast microscopy. The procedure, abridged:
as §3

In a further assay the test system is Lactobacillus jensenii. In words: Antibacterial activity against Lactobacillus jensenii clinical isolate by CLSI M100-S13 method. In kind it is functional.
In assay [9] the test system is Prevotella melaninogenica. In words: Antibacterial activity against Prevotella melaninogenica clinical isolate by CLSI M100-S13 method. Format: functional. The procedure, abridged:
as §4

The subject of a further assay is Fusobacterium mortiferum. In words: Antibacterial activity against Fusobacterium mortiferum clinical isolate by CLSI M100-S13 method. In kind it is functional. The procedure, abridged: as §4
Another assay has as its system Campylobacter jejuni. Briefly: Antibacterial activity against Campylobacter jejuni ATCC 33560 by CLSI M100-S13 method. In kind it is functional. The procedure, abridged:
as §2

The next assay concerns Bacteroides fragilis. Briefly: Antibacterial activity against Bacteroides fragilis ATCC 25285 by CLSI M11-S13 broth microdilution method. In kind it is functional. The procedure, abridged: as §4
(In general: Dilution methods test growth across graded concentrations, often in twofold steps.)

For a further assay, the system named is Clostridioides difficile. In words: Antibacterial activity against Clostridium difficile clinical isolate by CLSI M100-S13 method. Format: functional. The procedure, abridged: as §4

The structures appear in SMILES notation. Converted amounts (≈) assume the structure as drawn. The source made the active and inactive calls. No cut-off for these calls is given here.

Regarding `CC(C)Cn1c(=O)n(C)c(=O)c2c(-c3ccncc3)n(Cc3cccc4ccccc34)nc21`, the MIC against Escherichia coli was above 64 µg/mL; in the assay with Staphylococcus aureus it was above 64 µg/mL; in the assay on Enterococcus faecium, above 64 µg/mL; in assay [1], 8 µg/mL (≈ 18.2 µM); with Helicobacter pylori [2] it was 4 µg/mL (≈ 9.1 µM); in the assay on Helicobacter pylori [3], 1 µg/mL (≈ 2.28 µM). Besides, the MIC with Moraxella catarrhalis is above 64 µg/mL; in the assay on Haemophilus influenzae it was above 64 µg/mL; in the assay on Helicobacter pylori [4], 4 µg/mL (≈ 9.1 µM); in the assay on Streptococcus pneumoniae, above 64 µg/mL.
For `Cn1cc([S+](C)[O-])cc1-c1c2c(=O)n(C)c(=O)n(CC3CC3)c2nn1Cc1ccnc2ccc(Cl)cc12` (configuration not stated), the MIC against Escherichia coli is above 64 µg/mL; against Staphylococcus aureus it was above 64 µg/mL; with Enterococcus faecium it was above 64 µg/mL; in [1] it was 16 µg/mL (≈ 29.8 µM); with Helicobacter pylori [2], 8 µg/mL (≈ 14.9 µM); with Helicobacter pylori [3], 0.25 µg/mL (≈ 0.466 µM). For the same molecule, the MIC against Moraxella catarrhalis was above 64 µg/mL; against Haemophilus influenzae, above 64 µg/mL; with Helicobacter pylori [4], 16 µg/mL (≈ 29.8 µM); with Streptococcus pneumoniae it was above 64 µg/mL.
Regarding `C#CCn1c(=O)c2c(-c3cncn3C)n(Cc3ccnc4ccc(Cl)cc34)nc2n(CC2CC2)c1=O`, the MIC is above 64 µg/mL with Escherichia coli; above 64 µg/mL in the assay on Staphylococcus aureus; 8 µg/mL (≈ 16 µM) in [1]; 1 µg/mL (≈ 2 µM) in the assay with Helicobacter pylori [2]; 0.25 µg/mL (≈ 0.5 µM) in the assay with Helicobacter pylori [3]; 2 µg/mL (≈ 4 µM) against Helicobacter pylori [4].
With `CN(C)[C@@H]1C(O)=C(C(N)=O)C(=O)[C@@]2(O)C(O)=C3C(=O)c4c(O)cccc4[C@@](C)(O)[C@H]3C[C@@H]12` [TETRACYCLINE], the MIC in assay [1] turned out to be 0.13 µg/mL (≈ 0.293 µM); in the assay on Helicobacter pylori [2], 0.13 µg/mL (≈ 0.293 µM); with Helicobacter pylori [3], 0.015 µg/mL (≈ 0.0338 µM); against Helicobacter pylori [4], 0.25 µg/mL (≈ 0.563 µM). Also, the outcome in the assay with Helicobacter pylori [5] was Active.
For the molecule `Cn1cc(C#N)cc1-c1c2c(=O)n(C)c(=O)n(CC3CC3)c2nn1Cc1ccnc2ccc(Cl)cc12`, the MIC was above 64 µg/mL in the assay with Escherichia coli; above 64 µg/mL against Staphylococcus aureus; above 64 µg/mL in assay [6]; 4 µg/mL (≈ 8 µM) in [1]; above 64 µg/mL in [7]; 0.5 µg/mL (≈ 1 µM) in the assay with Helicobacter pylori [2]. Besides, the MIC in the assay with Campylobacter coli is above 64 µg/mL; against Helicobacter pylori [3], 0.25 µg/mL (≈ 0.5 µM); in the assay with Lactobacillus jensenii, above 64 µg/mL; in [9], above 64 µg/mL; in the assay on Fusobacterium mortiferum, above 64 µg/mL; against Campylobacter jejuni, above 64 µg/mL. The figures for the MIC with Helicobacter pylori [4], against Bacteroides fragilis and in the assay on Clostridioides difficile were 1 µg/mL (≈ 2 µM), above 64 µg/mL and above 64 µg/mL, respectively. Further, in [8], the Activity result was “Non-toxic”.
Take `C#CCn1c(=O)c2c(-c3cc(C#N)cn3C)n(Cc3cc(C#N)nc4ccc(Cl)cc34)nc2n(CC2CC2)c1=O`: the MIC in the assay on Escherichia coli was above 64 µg/mL; with Staphylococcus aureus it was above 64 µg/mL; in assay [1], above 64 µg/mL; in the assay with Helicobacter pylori [2], 1 µg/mL (≈ 1.82 µM); in the assay on Helicobacter pylori [3], 0.5 µg/mL (≈ 0.911 µM); in the assay with Helicobacter pylori [4] it was 2 µg/mL (≈ 3.64 µM).
Take `CONC(=O)c1cc(-c2c3c(=O)n(C)c(=O)n(CC4CC4)c3nn2Cc2c[nH]c3ccc(C)cc23)n(C)c1`: the MIC with Escherichia coli is above 64 µg/mL; in the assay with Staphylococcus aureus, above 64 µg/mL; in the assay on Enterococcus faecium, above 32 µg/mL; in the assay with Helicobacter pylori [2] it was 16 µg/mL (≈ 31 µM); against Helicobacter pylori [3], 0.25 µg/mL (≈ 0.485 µM); with Moraxella catarrhalis it was above 32 µg/mL. Further, the MIC was above 32 µg/mL against Haemophilus influenzae, 16 µg/mL (≈ 31 µM) with Helicobacter pylori [4] and above 32 µg/mL against Streptococcus pneumoniae.
